# Most compounds without a hit are left out; they make up all but 2.7% or so of the library.
# Rev-erbA mod: modulates human Rev-erb alpha binding to DNA; P20393; activity, % at 10 µM; 0.79% of 370,000 active; Rev-erbα–FITC-DNA binding, fluorescence polarization, 90 min;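 active means activity above about 14%, limit read from the data; passing the limit was not always enough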;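 further: 0% = DMSO wells with 35 nM protein and 100% = DMSO wells with 750 nM protein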
# MsrA act: activates bovine MsrA enzyme | purified bovine MsrA, absorbance read-out | activation, % at 10.6 µM | 0.3% of 360,000 active | AID 602163; in the data active means activation above about 7.5%;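 further: 0% = vehicle and 100% = reference activator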
# ASAP1 GAP inh: inhibitors of human ASAP1 ArfGAP activity | 0.19% of 360,000 active | inhibition, % at 16.5 µM | Q9ULH1 | ASAP1-stimulated ARF1 GTP hydrolysis, GDP FP detection | AID 624377; in the data active means inhibition above about 25%;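 further: 0% = vehicle with enzyme and substrate and 100% = no enzyme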
# Target sequence (Q9ULH1 325-724 limits assumed): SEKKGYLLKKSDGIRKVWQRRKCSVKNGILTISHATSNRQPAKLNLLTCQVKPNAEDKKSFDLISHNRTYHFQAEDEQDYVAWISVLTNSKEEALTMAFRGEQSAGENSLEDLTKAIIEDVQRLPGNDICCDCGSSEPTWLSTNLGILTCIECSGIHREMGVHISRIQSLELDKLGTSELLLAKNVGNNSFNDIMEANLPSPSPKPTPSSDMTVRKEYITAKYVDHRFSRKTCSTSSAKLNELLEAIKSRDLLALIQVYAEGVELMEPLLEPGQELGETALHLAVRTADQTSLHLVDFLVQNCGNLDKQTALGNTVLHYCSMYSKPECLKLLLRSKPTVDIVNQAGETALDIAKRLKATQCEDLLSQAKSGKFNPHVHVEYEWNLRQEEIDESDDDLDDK
# ARFGAP1 inhibitor: inhibitors of rat ARFGAP1 | 0.26% of 360,000 active | inhibition, % at 16.5 µM | Q62848 | Arfgap1-stimulated ARF1 GTP hydrolysis, GDP FP detection;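 active means inhibition above a per-plate limit, mean inhibition of low control wells plus 3 SD, cut at about 25% in these data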;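 further: 0% = DMSO wells with enzyme and 100% = wells lacking Arfgap1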
# Target sequence (Q62848 1-136 limits assumed): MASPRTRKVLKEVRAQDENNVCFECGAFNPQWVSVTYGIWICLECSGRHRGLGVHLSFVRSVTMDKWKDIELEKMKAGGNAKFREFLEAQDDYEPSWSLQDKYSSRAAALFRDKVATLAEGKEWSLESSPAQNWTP
#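 Replicates: Single well per compound | Assay system: Truncated rat Arfgap1 GAP domain | Control set: No-Arfgap1 wells (100%) versus DMSO full-reaction wells (0%) | Times: Enzyme reaction 120 min at 25 °C after 20 min preincubation | Reagent: Human ARF1(Δ1-17)-GTP substrate | Measured by: Tracer-displacement fluorescence polarization with EDTA stop, 620/688 nm | Measure: Percent inhibition of Arfgap1-stimulated GTP hydrolysis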
# HGIII-sPLA2 inh: Blocks human group III sPLA2 activity. Q9NZ20. QFRET BODIPY PC-A2 liposome hydrolysis, fluorescence. inhibition, % at 12.2 µM. 0.56% of 370,000 active;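 active means inhibition above mean plus 3 SD of compounds lying within the high and low control bounds, cut at about 19% in these data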;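 further: 0% = median of test compound wells and 100% = no enzyme DMSO wells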
# MsrA inhibitor: inhibitors of bovine MsrA; purified bovine MsrA, absorbance read-out; 0.75% of 360,000 active; inhibition, % at 15.5 µM; in the data active means inhibition above about 4.5%;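 further: 0% = vehicle wells with enzyme and 100% = reference inhibitor wells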
# hGIII sPLA2 conf: human GIII-sPLA2 inhibition, confirmation; shares compounds with HGIII-sPLA2 inh; inhibition, % at 12.2 µM; AID 743280; 34% of 2,000 active; recombinant hGIII-sPLA2, BODIPY PC-A2 QFRET fluorescence;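 active means mean inhibition across triplicates above the hit cutoff set in the earlier primary screen, cut at about 19% in these data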;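 further: 0% = enzyme with DMSO and 100% = DMSO wells lacking enzyme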
# BODIPY interf: optically interferes with 535nm fluorescence in sPLA2 counter-screen; shares compounds with HGIII-sPLA2 inh; BODIPY FL product fluorescence interference, QFRET; inhibition, % at 12.2 µM; 8.5% of 2,000 active; AID 743282;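 active means average inhibition above the solvent-only control mean plus 3 SD, cut at about 6% in these data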;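 further: 0% = DMSO with substrate plus product and 100% = DMSO with substrate alone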
# 535nm interf DR: counter-screen for HGIII-sPLA2 inhibitors: 535nm fluorescence interference, dose response; 240 tested, under 10 active; BODIPY FL product fluorescence interference, cell-free; shares compounds with HGIII-sPLA2 inh; IC50, µM;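 active means IC50 at or below 10 µM; inactive means IC50 above 10 µM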
# Numbers without * were called inactive; nt = not tested or not shown.
SMILES,Rev-erbA mod,MsrA act,ASAP1 GAP inh,ARFGAP1 inhibitor,HGIII-sPLA2 inh,MsrA inhibitor,hGIII sPLA2 conf,BODIPY interf,others
Cc1ccc(OCc2nnc(SCC(=O)Nc3sc(C)c(C)c3C#N)n2C)cc1,10.2,-5.8,-4.2,14.8,-2.3,-0.8,nt,nt,
COc1cc(/C=N/Nc2nc(C)cc(C)n2)ccc1O,1.6,-4.0,-6.3,6.2,2.5,3.9,nt,nt,
NS(=O)(=O)c1ccc(F)c(C(=O)O)c1,0.8,-4.3,0.9,11.0,25.6*,0.2,3.5,-5.5,
O=C(NNC(=S)Nc1ccc(C(=O)O)c(O)c1)c1ccncc1,8.7,0.7,-4.3,-2.2,20.5*,3.4,6.2,-3.1,
O=C1N=C(N2CCOCC2)SC1=Cc1ccco1,6.3,-5.7,-1.7,6.9,-10.3,0.8,nt,nt,
CC(C)Oc1ccc(C(=O)N/N=C/c2ccc(-c3ccc(S(=O)(=O)Nc4ncccn4)cc3)o2)cc1,3.8,-3.3,-8.5,-5.1,-23.1,4.5,nt,nt,
CCCN1C(=O)/C(=C\C=C2/Sc3ccccc3N2CCO)SC1=S,8.9,-3.0,2.3,0.6,1.0,1.9,nt,nt,
O=c1nc(NCc2ccccc2Cl)cn[nH]1,-1.7,-11.3,11.4,4.8,24.6*,0.3,-0.8,-6.5,
O=C(Nc1cccs1)Nc1c(F)c(F)cc(F)c1F,0.4,-3.0,-9.7,-2.0,21.4*,-0.5,-1.1,-2.3,
Cc1cccc(C)c1NC(=O)Cn1c(=O)c2cccn2c2ccccc21,-1.1,-1.8,19.4,15.7,0.1,-0.3,nt,nt,
CN(C(=O)CNC(=O)c1ccccc1OCC(=O)Nc1ccc(Br)cc1)c1ccccc1,5.5,nt,nt,nt,-21.3,nt,nt,nt,
CCCCCC/C(=N/O)c1ccccn1,4.6,-1.9,3.7,17.6,21.7*,1.2,12.0,-6.3,
S=C(NCc1ccccc1)Nc1cccc(Cl)c1,-2.5,2.7,-4.2,-11.4,-2.4,1.0,nt,nt,
COc1cc(CN(C(=S)NCC(=O)NC2CCCC2)C2CCCC2)cc(OC)c1OC,-10.6,-4.4,5.3,9.3,22.7*,-0.2,3.2,-14.6,
O=C(/C=C/c1cccnc1)c1ccc(O)cc1,-4.1,-3.8,4.8,13.2,22.3*,2.1,3.6,-6.9,
COCCNC(=O)C1CCCN(Cc2ccc(-c3ccccc3)cc2)CC1 (stereo not drawn),2.1,-2.2,-7.8,5.1,1.2,-0.5,nt,nt,
O=C(CC(=O)N/N=C/c1ccccc1O)NCc1cccnc1,-0.5,-5.7,4.7,-1.4,19.4*,0.4,-4.1,-3.8,
OCc1ccccc1O,0.4,nt,nt,nt,nt,nt,nt,nt,
COc1ccc(NC(=S)c2ccc(N(C)C)cc2)cc1,-1.2,-4.5,-15.8,8.6,19.8*,2.3,9.7,-4.8,
COC(=O)CSc1ccc2nnc(-c3ccc(OC)c(OC)c3)n2n1,-2.0,-2.9,-8.2,1.1,0.8,0.2,nt,nt,
O=C(O)c1ccc(N2C(=O)CC(N3CCN(c4cccc(C(F)(F)F)c4)CC3)C2=O)cc1 (stereo not drawn),3.0,-0.5,4.0,5.3,21.2*,0.4,1.9,-1.7,
CCN(CC)C(=O)CC[C@@H]1CC[C@]2(CCCN(C(=O)c3cccnc3)C2)O1,-3.5,nt,nt,nt,4.3,nt,nt,nt,
O=C(CSc1nnc(-c2ccccc2)n1-c1ccc(Cl)cc1)Nc1ccccc1-c1ccccc1,1.7,nt,nt,nt,8.3,nt,nt,nt,
C[C@H]1[C@@H](c2ccccc2)Oc2c(Cl)cccc2S(=O)(=O)N1C,7.2,nt,-9.0,-0.5,8.7,0.1,nt,nt,
O=C(NNC(=S)Nc1ccc(F)cc1)C1CC1c1ccc(Cl)cc1 (stereo not drawn),0.6,-8.7,-2.3,-1.0,20.1*,-0.4,35.1*,0.2,535nm interf DR=>122
SMILES,Rev-erbA mod,MsrA act,ASAP1 GAP inh,ARFGAP1 inhibitor,HGIII-sPLA2 inh,MsrA inhibitor,hGIII sPLA2 conf,BODIPY interf,others
C[C@@]12CCC3[C@@](CCC4[C@@]3(C)CCC[C@@]4(C)C(=O)O)(CC1=O)C2 (stereo partly drawn),-2.7,-12.6,-2.1,-1.1,4.1,-0.3,nt,nt,
COC(=O)c1cnc(Nc2nc(CN)cs2)nc1C(F)(F)F,-0.4,-5.5,7.3,10.7,5.0,0.1,nt,nt,
O=C(N/N=C/C(Cl)=C/c1ccc([N+](=O)[O-])cc1)C(=O)Nc1ccc(C(=O)O)cc1,2.0,-5.2,12.1,-2.5,5.5,1.6,nt,nt,
CC(=O)Nc1c(C)ccc(CNC(=O)COc2cc(C)ccc2C)c1C,-4.2,-2.4,8.8,9.4,20.9*,-0.3,-3.7,-11.8,
O=C(N/N=C\c1cn[nH]c1-c1ccccc1)c1ccc([N+](=O)[O-])cc1,-2.3,-1.0,-0.3,3.6,-2.7,2.6,nt,nt,
CCCC[C@@H]1C(=O)N2N=Cc3cc4ccccc4cc3[C@H]2N2N=Cc3cc4ccccc4cc3[C@@H]12,14.4,nt,nt,nt,7.9,nt,nt,nt,
O=C(O)C1CC=CCC1C(=O)N1CCN(c2nc(-c3ccccc3)c3ccccc3n2)CC1 (stereo not drawn),-4.6,-4.2,-5.9,-12.8,18.0,-0.6,nt,nt,
CCC(Oc1ccccc1)C(=O)NCCOC (stereo not drawn),5.5,-4.2,-9.6,-12.2,20.8*,-0.1,0.0,-6.9,
CCCC(=O)Nc1ccc(NC(=S)NC(=O)c2ccccc2[N+](=O)[O-])cc1,1.4,-8.0,2.1,2.9,8.2,0.7,nt,nt,
COc1ccc(C(=S)Nc2ccc(N(C)C)cc2)cc1,-1.0,-3.0,-4.9,1.3,23.0*,2.3,26.4*,5.2,
C/C(=N/NC(=O)c1ccc2c(c1)OCCO2)c1ccc([N+](=O)[O-])cc1,-9.1,-3.9,1.1,-10.3,23.4*,-0.7,-3.1,-8.4,
Cc1cccc(C)c1NC(=O)C(c1ccc(C#N)cc1)n1c(=O)c(-c2ccco2)nc2ccccc21 (stereo not drawn),0.3,nt,4.1,0.1,3.5,0.3,nt,nt,
COc1ccc(-c2ccc(C(=O)Nc3cccc(N(C)C)c3)c3occc23)c(C)c1,5.3,-4.4,-0.8,-7.0,19.7*,2.2,15.9,7.7*,
CC(c1ccccc1)n1c(-c2ccccc2F)n[nH]c1=S (stereo not drawn),10.4,-1.0,12.4,-12.6,24.0*,0.6,8.1,-0.9,
O=[N+]([O-])c1ccccc1/C=N/n1c(C2CCCCC2)n[nH]c1=S,-1.6,-1.2,-0.4,1.6,19.6*,-0.2,27.9*,4.5,535nm interf DR=>122
CC(C)C(N)c1csc(Nc2ccc(C(=O)c3ccccc3)cc2)n1 (stereo not drawn),-6.4,-3.0,5.6,10.1,22.3*,1.0,6.4,-17.5,
